Unmarked numbers belong to inactive results. Results filed as inconclusive are left out. The source made the active and inactive calls.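 Rule for the calls, unless noted: active = growth inhibition above 25% in both replicates, a cutoff set 3 SD above the mean; inconclusive = above 25% in only one replicate; inactive = the rest.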
Tests used:
[1] = OD615 S. cerevisiae growth inhibition, permissive medium, pilot counter-assay, permissive growth control for S. cerevisiae lifespan shortening project (AID 705); conditions: OD615, 24 h, at 10 µM, active compounds read high
Procedure, shortened: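 assay system = Saccharomyces cerevisiae strain carrying genetically modified DeaD replicative-lifespan system | medium = SC raffinose/galactose permissive medium | dosing = 10 µM single dose, 0.25% DMSO | schedule = 24 h compound exposure at 30 °C after 4 h pre-growth | measured by = OD at 615 nm | read-out basis = growth inhibition from lowered OD615 after 24 h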

[2] = Restrictive medium S. cerevisiae growth inhibition, OD615, pilot screen of yeast lifespan reduction project, restrictive growth control (AID 706;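 active = growth inhibition above a set limit, 3 SD over mean compound inhibition, in both replicates, cut at about 43% in these data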;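 note: modified DeaD lifespan yeast strain shifted to restrictive glucose medium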); conditions: OD615, 48 h, at 10 µM, active compounds read high
Procedure, shortened: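 Buffer or medium: CSMM-D glucose medium. Material: genetically modified Saccharomyces cerevisiae, DeaD replicative lifespan assay strain. Times: 48 h compound exposure at 30 °C. Measured by: optical density at 615 nm.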

[3] = viability gain of MRP-1-high H69AR cells under doxorubicin, pilot screen, MRP-1 activator project, CellTiter-Glo, duplicate (AID 807;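 active = viability increase at or above a cutoff of the median across tested compounds plus 3 SD, cut at about 8.5% in these data, passing the limit was not always enough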;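 note: compound pretreatment 18-22 h then 72 h combined with doxorubicin; 0% = doxorubicin alone and 100% = vehicle without doxorubicin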); conditions: H69AR viability with doxorubicin, CellTiter-Glo luminescence; at 10 µM; active compounds read high
[4] = growth suppression of beta-catenin knockout HCT116, pilot screen, human colon tumor cells (AID 823;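 active = cell viability at or below a set limit in both duplicate runs, the limit being the all-compound median minus 4 SD, cut at about 23% in these data, passing the limit was not always enough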;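 note: 0% = wells killed by 20 µM Hyamine and 100% = untreated DMSO cell wells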); conditions: CellTiter-Glo, 60 h, at 10 µM, active compounds read low
[5] = growth suppression of PTEN-deleted HCT116, pilot screen, cell-based, HCT116 clonal line, CellTiter-Glo (AID 824;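 active = viability at or below 27.92% in each of two runs, the all-compound median minus 4 SD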;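 note: 0% = 20 µM Hyamine control and 100% = vehicle cell control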); conditions: 60 h, at 10 µM, active compounds read low
[6] = inhibitors of the yeast RAM network, pilot screen, dse1pr::URA3 reporter, 5-FOA selection (AID 869;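 active = inhibition over a set limit, the all-compound mean plus 3 SD, in both replicate runs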;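 note: 0% = DMSO wells with no growth and 100% = 10 µM 1-NA-PP1 with full growth; RAM network block rescues cells from 5-FOA so hits raise OD615 growth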); conditions: S. cerevisiae dse1pr::URA3 5-FOA growth, OD615, 2 d; at 10 µM; active compounds read high; strain carries analog-sensitive mutant Cbk1 kinase

Row | Compound | growth inhibition [1] [%] | growth inhibition [2] [%] | viability increase [3] | viability [4] | viability [5] [%] | inhibition [6]
1 | C=CCSc1nnc2c(n1)OC=Nc1ccccc1-2 | -4.68 | 29.7 | 2.06% | 97.9% | 101 | 3.17%
2 | O=C(Cn1cc2c(n1)CCCC2)NCc1ccccn1 | -2.39 | 2.25 | -0.85% | 104% | 106 | 0.72%
3 | COc1cc(/C=C/C2=NC(=O)C(C)(C)O2)ccc1O | -1.35 | 6.79 | -7.42% | 65.9% | 71.9 | 0.485%
4 | Brc1ccc(Oc2nnnn2-c2ccccc2)cc1 | -5.57 | -3.68 | 0.29% | 95.3% | 88.9 | 1.51%
5 | COC(=O)c1ccc(C)c(NC(=O)CN(c2cc(OC)ccc2OC)S(C)(=O)=O)c1 | -8.06 | -3.94 | -3.03% | 75.5% | 68.6 | 0.035%
6 | N#CCCN1CCN(C(=S)c2ccc(-c3cccc(Cl)c3)o2)CC1 | -12.9 | 22.7 | -0.32% | 76.9% | 83 | 1.51%
7 | Cc1ccc(CNC(=O)CS(=O)Cc2nc(-c3ccccc3C)oc2C)cc1 (configuration not stated) | -3.71 | 1.06 | 0.04% | 90.3% | 98.4 | 1.06%
8 | Cn1c(=O)oc2cc(S(=O)(=O)N3CCC(C(=O)NCC4COc5ccccc5O4)CC3)ccc21 (configuration not stated) | -17.2 | -19.6 | 0.66% | 103% | 96.8 | 3.92%
9 | COc1ccccc1N1CCN(C(=O)c2cc3c(-c4ccc(Cl)cc4)nn(C)c3s2)CC1 | -1.53 | 13.8 | -4.63% | 60.8% | 47.9 | 2.8%
10 | COc1ccc(-c2cc(CCCC(=O)NCc3ccccn3)no2)cc1 | -5.78 | 8.54 | -1.34% | 98.8% | 97.8 | 1.08%
11 | Brc1ccc(-c2nnc3ccc(N4CCN(c5ccccc5)CC4)nn23)cc1 | 7.94 | -10.7 | -5.11% | 82.8% | 75.5 | 2.52%
12 | Cc1noc(/C=C/N(C)C)c1S(=O)(=O)N1CCCC(C(=O)NCc2cccs2)C1 (configuration not stated) | 2 | -3.34 | 10.6% (active) | 93.2% | 88.5 | 0.21%
13 | CCOc1ccc(CN2CCNC(=O)C2CC(=O)OC)cc1 (configuration not stated) | 0.415 | -7.59 | -0.51% | 98.7% | 102 | 1.59%
14 | CC(C)n1c(C(=O)OCC(=O)NCc2ccc3c(c2)OCO3)cc2sccc21 | -10.2 | -12.8 | -6.26% | 53.4% |  | 2.71%
15 | C=CCn1c(SCc2cc(=O)n3ccsc3n2)nc2scc(C3CC3)c2c1=O | -3.27 | -5.57 | -3.7% |  | 91.8 | 2.79%
16 | CCNC(=O)CCn1nc(-c2ccc(Cl)cc2)c2ccccc2c1=O | -10.9 | -10.1 | -5.74% | 49.5% |  | 0.575%
17 | Cc1ccc(-c2nc3cnccn3c2Nc2ccc3c(c2)OCCO3)o1 | -11.4 | -5.81 | -5.2% | 92.4% |  | 1.19%
18 | CCOC(=O)c1ccc(NC(=O)c2ccc(C)c(S(=O)(=O)N3CCOCC3)c2)cc1 | -7.03 | -5.64 | -3.41% | 12.8% (active) |  | 0.87%
19 | COc1cc2[nH]c(=O)n(Cc3ccc(C(=O)NCC4CCCO4)cc3)c(=O)c2cc1OC (configuration not stated) | -14.9 | -17.9 | -3.55% | 90.2% |  | 3.56%
20 | COC(=O)CNc1c(-c2ccccn2)nc2ccc(Br)cn12 | -20.4 | 10.8 | -2.57% | 89.2% |  | 0.175%
21 | CN(Cc1ccccc1)c1oc(COc2ccccc2F)nc1C#N | -1.62 | -8.97 | 2.94% | 80.2% | 80.9 | 1.07%
22 | CCCOc1cccc(C(=O)Nc2cccnc2)c1 | -6.8 | -0.66 | 3.16% | 92.6% | 96.2 | 0.93%

Row | Compound | growth inhibition [1] [%] | growth inhibition [2] [%] | viability increase [3] | viability [4] | viability [5] [%] | inhibition [6]
23 | COc1cc(C2CC(=O)c3c([nH]c(C(=O)OCCOC(C)C)c3C)C2)cc(OC)c1OC (configuration not stated) | -15.2 | -28.2 | -2.78% |  | 42.7 | 1.85%
24 | N#CCSc1n[nH]c2nc3c(c(=O)n12)C1(CCCC1)Cc1ccccc1-3 | -1.95 | 28 | 4.21% | 102% |  | 2.08%
25 | COC(=O)c1c(-c2ccc(F)cc2)csc1NC(=O)c1ccco1 | -27.6 | 0.595 | 1.29% | 78.5% |  | 1.12%
26 | Cc1c(/C=N/n2cnnc2)c2ccccc2n1CCOc1ccc(Cl)cc1 | 3.74 | 17.6 | -4.25% |  | 90 | 4.12%
27 | COc1ccc(C(=O)/C=C/Nc2cc(C)on2)cc1 | -11.9 | -11.9 | -0.71% |  | 97 | 
28 | COC(=O)C1=C(N)N(c2ccc(F)cc2)C2=C(C(=O)CCC2)C1c1ccc2c(c1)OCO2 (configuration not stated) | -6.41 | -5.16 | -0.72% | 84.9% | 86 | 3.19%
29 | COc1ccc(Nc2nc(N)nc(CN3CCC(Cc4ccccc4)CC3)n2)cc1 | 6.83 | -0.085 | -6.58% |  | 35.8 | 0.1%
30 | N#CC1=C2SCN(c3ccccc3)CN2C(=O)CC1c1ccccc1Cl (configuration not stated) | 6.17 |  | -5.58% | 97.2% | 82.5 | 2.58%
31 | O=C(c1cnn2ccccc12)N1CCCc2ccccc21 | -3.54 | -1.29 | -1.74% | 97.1% | 91.9 | 2.38%
32 | Cc1noc(/C=C/N(C)C)c1S(=O)(=O)N1CCCC(C(=O)NCc2ccc(F)cc2)C1 (configuration not stated) | -4.61 | -8.86 |  | 90.1% | 85.8 | 
33 | Cc1c(C(=O)NCc2cccs2)oc2ccc(S(=O)(=O)N3CCOCC3)cc12 | -0.625 | -4.37 | -4.32% | 79.6% |  | 0.46%
34 | O=c1c2ccccc2nc(N2CCN(c3ccccc3)CC2)n1Cc1ccccc1 | -18.7 | -8.96 | -6.05% | 66.3% | 72.8 | 1.27%
35 | C(=C\c1ccccc1)/CN1CCN(c2ncnc3c2oc2ccccc23)CC1 | -2.64 | -6.73 | -3.8% |  |  | 1.36%
36 | CCC1(C)Cc2ccccc2-c2nc3n(c(=O)c21)CCCCC3 (configuration not stated) | -8.71 | -14.2 | -1.36% | 88.1% |  | 4.02%
37 | Cc1cc(C)n(-c2nc3ccccc3nc2Nc2ccc3c(c2)OCO3)n1 | -18.7 | 1.25 | 6.2% | 87.7% | 81.7 | 6.39% (active)
38 | COc1ccc(N(CC(=O)NCCSc2ccccn2)S(C)(=O)=O)cc1Cl | -5.09 | -6.72 | -3.81% |  | 97.3 | 1.44%
39 | CSc1nc(NCCOCCO)c2sc3nc(-c4ccco4)c4c(c3c2n1)CCC4 | -7.22 | 0.84 | -4.7% | 81.3% |  | 1.51%
40 | Cc1cccc(N2CCN(C(=O)c3cc4c(=O)n(C)c5ccccc5c4n3C)CC2C)c1 (configuration not stated) | -3.86 | 3.15 | -4.81% |  |  | 1.81%
41 | CCOC(=O)c1ccc(NC(=O)c2cc3ccccc3o2)cc1 | -5.56 | -8.95 | 1.54% | 86.2% | 86.6 | 1%
42 | COc1ccc(OC)c(NC(=O)CN(c2ccc(C(C)C)cc2)S(=O)(=O)c2c(C)noc2C)c1 | -11.5 | -12.1 | -4.81% | 56.5% | 48.1 | 2.27%
43 | CCN(CC)S(=O)(=O)c1cc(-c2nnc(-c3ccc(Br)cc3)o2)ccc1Cl | -10.3 | -14.6 | 1.36% |  | 41.7 | 2.41%

From PubChem BioAssay
